Measured values reported in ChEMBL document CHEMBL4052700, “Synthesis and biological evaluation of JL-A7 derivatives as potent ABCB1 inhibitors” (Bioorg Med Chem, 2017).
Structures can show the parent of a compound that is named as a salt. Values belong to the compound of their own block, whether it stands above or below them.

Key:
Type in all cases: cell-based
K562 = test: Cytotoxicity against human K562 cells after 48 hrs by MTT assay; conditions: K562, 48 h
Outline: (§1)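 K562 (parental) and K562/A02 (ADM-resistant, ABCB1-overexpressing) cells, 1×10^4/well, grown 24 h. A graded dose of compound in medium was added, then 48 h at 37 °C under 5% CO2. MTT was added for 4 h at 37 °C and absorbance read at 570 nm. IC50 was taken from dose–response curves.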

[1] = biological target: T1, ATP-dependent translocase ABCB1 (Homo sapiens, UniProt P08183); test: Inhibition of ABCB1 in human K562/A02 cells assessed as potentiation of adriamycin-induced cytotoxicity by measuring reduction in ADR IC50 at 5 uM measured after 48 hrs by MTT assay relative to ADR alone
Outline: (§2)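 K562/A02 cells in RPMI 1640 with 10% FBS, 1×10^4/well, grown 24 h. Graded ADM was given with the modulator (0.025–5.0 µM), 48 h at 37 °C, 5% CO2. MTT 4 h, A570. ADM IC50 came from dose–response curves. RF = ADM IC50 without modulator / IC50 with modulator. Triplicates, three independent runs, mean ± SD.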

K562/A02 = test: Cytotoxicity against human K562/A02 cells after 48 hrs by MTT assay; conditions: K562/A02, 48 h; outline: as §1
[2] = biological target: T1, ATP-dependent translocase ABCB1; test: Inhibition of ABCB1 in human K562/A02 cells assessed as potentiation of adriamycin-induced cytotoxicity by measuring ADR IC50 treated for 48 hrs followed by compound washout measured after 6 hrs by MTT assay relative to ADR alone
Outline: (§3)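 Duration of reversal in K562/A02 cells. After modulator exposure, cells were tested without washout or after modulator removal followed by 0, 6, 12 or 24 h in drug-free medium. ADM IC50 was then found by MTT. RF = IC50 without modulator / IC50 with modulator. Two to three experiments, mean ± SD.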

[3] = biological target: T1, ATP-dependent translocase ABCB1; test: Inhibition of ABCB1 in human K562/A02 cells assessed as potentiation of adriamycin-induced cytotoxicity by measuring ADR IC50 treated for 48 hrs followed by compound washout measured immediately by MTT assay relative to ADR alone; outline: as §3
[4] = biological target: T1, ATP-dependent translocase ABCB1; test: Inhibition of ABCB1 in human K562/A02 cells assessed as potentiation of adriamycin-induced cytotoxicity by measuring ADR IC50 treated for 48 hrs followed by compound washout measured after 24 hrs by MTT assay relative to ADR alone; outline: as §3
[5] = biological target: T1, ATP-dependent translocase ABCB1; test: Inhibition of ABCB1 in human K562/A02 cells assessed as potentiation of adriamycin-induced cytotoxicity by measuring ADR IC50 treated for 48 hrs followed by compound washout measured after 12 hrs by MTT assay relative to ADR alone; outline: as §3
[6] = biological target: T1, ATP-dependent translocase ABCB1; test: Inhibition of ABCB1 in human K562/A02 cells assessed as potentiation of adriamycin-induced cytotoxicity by measuring reduction in ADR IC50 measured after 48 hrs by MTT assay relative to ADR alone; outline: as §2
[7] = biological target: T1, ATP-dependent translocase ABCB1; test: Inhibition of ABCB1 in human K562/A02 cells assessed as increase in adriamycin accumulation pretreated for 60 mins followed by ADR addition after 90 mins by fluorescence spectrophotometric method; conditions: 1.5 h
Outline: (§4)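 ADM was then added at 20 µM for 90 min. Cells were washed three times with PBS at 4 °C. Retained intracellular ADM mean fluorescence intensity was read by fluorescence spectrophotometer. Three independent experiments, mean ± SD.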

[8] = biological target: T1, ATP-dependent translocase ABCB1; test: Inhibition of ABCB1 in human K562/A02 cells assessed as potentiation of adriamycin-induced cytotoxicity by measuring reduction in ADR IC50 at 0.05 uM measured after 48 hrs by MTT assay relative to ADR alone; outline: as §2
[9] = biological target: T1, ATP-dependent translocase ABCB1; test: Inhibition of ABCB1 in human K562/A02 cells assessed as increase in adriamycin accumulation at 0.5 to 2.5 uM pretreated for 60 mins followed by ADR addition after 90 mins by fluorescence spectrophotometric method; conditions: 1.5 h; outline: as §4
[10] = biological target: T1, ATP-dependent translocase ABCB1; test: Inhibition of ABCB1 in human K562/A02 cells assessed as rhodamine123 efflux after 90 mins by flow cytometric analysis (reference value: 0.0231 +/- 0.0058 /s); conditions: 1.5 h
[11] = biological target: T1, ATP-dependent translocase ABCB1; test: Inhibition of ABCB1 in human K562/A02 cells assessed as potentiation of adriamycin-induced cytotoxicity by measuring reduction in ADR IC50 at 2.5 uM measured after 48 hrs by MTT assay relative to ADR alone; outline: as §2
[12] = biological target: T1, ATP-dependent translocase ABCB1; test: Inhibition of ABCB1 in human K562/A02 cells assessed as potentiation of adriamycin-induced cytotoxicity by measuring reduction in ADR IC50 at 0.25 uM measured after 48 hrs by MTT assay relative to ADR alone; outline: as §2
[13] = biological target: T1, ATP-dependent translocase ABCB1; test: Inhibition of ABCB1 in human K562/A02 cells assessed as potentiation of adriamycin-induced cytotoxicity by measuring reduction in ADR IC50 at 1 uM measured after 48 hrs by MTT assay relative to ADR alone; outline: as §2
[14] = biological target: T1, ATP-dependent translocase ABCB1; test: Inhibition of ABCB1 in human K562/A02 cells assessed as increase in doxorubicin accumulation after 90 mins by rhodamine123 staining based flow cytometric analysis; conditions: 1.5 h
[15] = biological target: T1, ATP-dependent translocase ABCB1; test: Inhibition of ABCB1 in human K562/A02 cells assessed as potentiation of adriamycin-induced cytotoxicity by measuring reduction in ADR IC50 at 0.025 uM measured after 48 hrs by MTT assay relative to ADR alone; outline: as §2
[16] = biological target: T1, ATP-dependent translocase ABCB1; test: Inhibition of ABCB1 in human K562/A02 cells assessed as potentiation of adriamycin-induced cytotoxicity by measuring reduction in ADR IC50 at 5 uM measured after 48 hrs by MTT assay relative to JL-A7
[17] = biological target: T1, ATP-dependent translocase ABCB1; test: Inhibition of ABCB1 in human K562/A02 cells assessed as potentiation of adriamycin-induced cytotoxicity measured after 48 hrs by MTT assay; outline: as §2
[18] = biological target: T1, ATP-dependent translocase ABCB1; test: Inhibition of ABCB1 in human K562/A02 cells assessed as potentiation of adriamycin-induced cytotoxicity by measuring reduction in ADR IC50 at 5 uM measured after 48 hrs by MTT assay relative to tariquidar
[19] = biological target: T1, ATP-dependent translocase ABCB1; test: Inhibition of ABCB1 in human K562/A02 cells assessed as potentiation of adriamycin-induced cytotoxicity by measuring reduction in ADR IC50 at 0.1 uM measured after 48 hrs by MTT assay relative to ADR alone; outline: as §2
[20] = biological target: T1, ATP-dependent translocase ABCB1; test: Inhibition of ABCB1 in human K562/A02 cells assessed as potentiation of adriamycin-induced cytotoxicity by measuring reduction in ADR IC50 at 5 uM measured after 48 hrs by MTT assay relative to verapamil
[21] = biological target: T1, ATP-dependent translocase ABCB1; test: Potency index, ratio of compound effect to verapamil effect for inhibition of ABCB1 in human K562/A02 cells assessed as increase in adriamycin accumulation at 5 uM; outline: as §4
[22] = biological target: T1, ATP-dependent translocase ABCB1; test: Inhibition of ABCB1 in human K562/A02 cells assessed as potentiation of adriamycin-induced cytotoxicity by measuring reduction in ADR IC50 at 0.5 uM measured after 48 hrs by MTT assay relative to ADR alone; outline: as §2

T1 sequence (P08183 whole entry): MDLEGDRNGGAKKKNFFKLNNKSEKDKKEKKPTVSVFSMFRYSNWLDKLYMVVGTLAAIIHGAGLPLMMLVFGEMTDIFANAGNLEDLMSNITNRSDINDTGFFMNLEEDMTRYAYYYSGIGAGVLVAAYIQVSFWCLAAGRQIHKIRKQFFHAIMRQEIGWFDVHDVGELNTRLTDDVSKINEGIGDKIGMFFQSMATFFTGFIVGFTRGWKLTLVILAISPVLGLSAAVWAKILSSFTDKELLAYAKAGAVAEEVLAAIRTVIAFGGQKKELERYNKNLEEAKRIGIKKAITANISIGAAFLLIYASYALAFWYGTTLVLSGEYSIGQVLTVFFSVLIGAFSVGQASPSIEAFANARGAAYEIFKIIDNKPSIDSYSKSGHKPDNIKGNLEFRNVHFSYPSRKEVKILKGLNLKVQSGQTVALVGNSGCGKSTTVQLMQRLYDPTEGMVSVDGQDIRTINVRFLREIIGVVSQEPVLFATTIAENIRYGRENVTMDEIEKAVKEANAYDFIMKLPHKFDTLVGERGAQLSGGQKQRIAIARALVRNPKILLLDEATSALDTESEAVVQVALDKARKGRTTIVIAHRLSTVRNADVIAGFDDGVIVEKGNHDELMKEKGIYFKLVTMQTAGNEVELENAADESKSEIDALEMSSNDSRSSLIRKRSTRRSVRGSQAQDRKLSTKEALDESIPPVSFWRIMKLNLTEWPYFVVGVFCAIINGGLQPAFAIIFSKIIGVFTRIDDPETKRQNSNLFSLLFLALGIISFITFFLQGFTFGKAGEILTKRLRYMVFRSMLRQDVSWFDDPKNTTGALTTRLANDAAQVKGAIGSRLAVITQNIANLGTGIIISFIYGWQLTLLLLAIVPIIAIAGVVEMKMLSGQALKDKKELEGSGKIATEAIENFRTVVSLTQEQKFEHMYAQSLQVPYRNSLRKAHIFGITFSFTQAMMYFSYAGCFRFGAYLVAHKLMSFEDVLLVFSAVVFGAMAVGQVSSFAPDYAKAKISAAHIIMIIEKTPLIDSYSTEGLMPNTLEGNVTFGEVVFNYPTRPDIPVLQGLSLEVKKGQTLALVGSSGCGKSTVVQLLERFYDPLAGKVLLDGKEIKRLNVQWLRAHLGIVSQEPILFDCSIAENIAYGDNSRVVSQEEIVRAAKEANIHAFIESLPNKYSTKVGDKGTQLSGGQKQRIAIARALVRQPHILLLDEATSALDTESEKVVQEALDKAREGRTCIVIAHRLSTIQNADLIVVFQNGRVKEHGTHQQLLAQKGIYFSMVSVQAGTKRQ

Compound: COc1cc2c(cc1OC)CN(CCn1cc(COc3ccccc3C(=O)Nc3ccccc3)nn1)CC2
IC50 (K562): > 100 µM
fold change (FC) [1]: 3.8
IC50 (K562/A02): > 100 µM

Compound: COc1cc2c(cc1OC)CN(CCc1ccc(NC(=O)c3cc(OC)c(OC)cc3NC(=O)c3cnc4ccccc4c3)cc1)CC2
IC50 (K562): 31.6 µM
fold change (FC) [2]: 10.37
fold change (FC) [1]: 49.1
fold change (FC) [3]: 16.86
fold change (FC) [4]: 3.55
IC50 (K562/A02): 27.2 µM
fold change (FC) [5]: 6.1
fold change (FC) [6]: 31.98

Compound: COc1cc2c(cc1OC)CN(CCn1cc(COc3ccccc3C(=O)Nc3ccc(C)cc3)nn1)CC2
IC50 (K562): > 100 µM
fold change (FC) [1]: 12.6
IC50 (K562/A02): > 100 µM

Compound: COc1cc2c(cc1OC)CN(CCn1cc(COc3ccccc3C(=O)Nc3cccc(C)c3)nn1)CC2
IC50 (K562): > 100 µM
fold change (FC) [1]: 8
IC50 (K562/A02): > 100 µM

Compound: CCCCc1ccc(NC(=O)c2ccccc2OCc2cn(CCN3CCc4cc(OC)c(OC)cc4C3)nn2)cc1
IC50 (K562): > 100 µM
fold change (FC) [1]: 15.5
IC50 (K562/A02): > 100 µM

Compound: COc1cc2c(cc1OC)CN(CCn1cc(COc3ccccc3C(=O)Nc3ccc(OC(F)(F)F)cc3)nn1)CC2
IC50 (K562): > 100 µM
fold change (FC) [1]: 21.4
IC50 (K562/A02): > 100 µM

Compound: COc1cc2c(cc1OC)CN(CCn1cc(COc3ccccc3C(=O)Nc3ccc(Cl)cc3)nn1)CC2
IC50 (K562): > 100 µM
fold change (FC) [1]: 14
IC50 (K562/A02): > 100 µM

Compound: COc1cc2c(cc1OC)CN(CCn1cc(COc3ccccc3C(=O)Nc3cc(OC)c(OC)c(OC)c3)nn1)CC2
IC50 (K562): > 100 µM
fold change (FC) [1]: 3
IC50 (K562/A02): > 100 µM

Compound: COc1cc2c(cc1OC)CN(CCn1cc(COc3ccccc3C(=O)Nc3ccccc3C)nn1)CC2
IC50 (K562): > 100 µM
fold change (FC) [1]: 4.4
IC50 (K562/A02): > 100 µM

Compound: COc1ccc(NC(=O)c2ccccc2OCc2cn(CCN3CCc4cc(OC)c(OC)cc4C3)nn2)cc1OC
IC50 (K562): > 100 µM
fold change (FC) [1]: 12.4
IC50 (K562/A02): > 100 µM

Compound: COc1cc2c(cc1OC)CN(CCn1cc(COc3ccccc3C(=O)Nc3ccc([N+](=O)[O-])cc3)nn1)CC2
IC50 (K562): > 100 µM
fold change (FC) [1]: 4.6
IC50 (K562/A02): > 100 µM

Compound: COc1cc2c(cc1OC)CN(CCn1cc(COc3ccccc3C(=O)Nc3ccccc3[N+](=O)[O-])nn1)CC2
IC50 (K562): > 100 µM
fold change (FC) [1]: 3.6
IC50 (K562/A02): > 100 µM

inhibition (INH) [7]: Dose-dependent effect
inhibition (INH) [9]: Active
K [10]: 0.0067 s⁻¹
inhibition (INH) [14]: Dose-dependent effect
Ratio [21]: 1.4
Compound: COc1cc2c(cc1OC)CN(CCn1cc(COc3ccccc3C(=O)Nc3ccc(C(C)(C)C)cc3)nn1)CC2
IC50 (K562): > 100 µM
fold change (FC) [2]: 8.16
fold change (FC) [8]: 1.4
fold change (FC) [1]: 33.5
fold change (FC) [11]: 13.5
fold change (FC) [12]: 2.4
fold change (FC) [13]: 7.5
fold change (FC) [3]: 11.83
fold change (FC) [4]: 2.96
IC50 (K562/A02): > 100 µM
fold change (FC) [15]: 1.4
fold change (FC) [16]: <= 31.4
inhibition (INH) [17]: Dose-dependent effect
fold change (FC) [18]: <= 31.4
fold change (FC) [19]: 1.6
fold change (FC) [20]: <= 31.4
fold change (FC) [5]: 4.93
fold change (FC) [6]: 40.34
fold change (FC) [22]: 3.9

inhibition (INH) [9]: Active
inhibition (INH) [14]: Dose-dependent effect
Compound: COc1ccc(CCN(C)CCCC(C#N)(c2ccc(OC)c(OC)c2)C(C)C)cc1OC (stereo not drawn)

Compound: COc1cc2c(cc1OC)CN(CCn1cc(COc3ccccc3C(=O)Nc3ccc(F)cc3)nn1)CC2
IC50 (K562): > 100 µM
fold change (FC) [1]: 11.7
IC50 (K562/A02): > 100 µM

Compound: COc1cccc2c1C(=O)c1c(O)c3c(c(O)c1C2=O)C[C@@](O)(C(=O)CO)C[C@@H]3O[C@H]1C[C@H](N)[C@H](O)[C@H](C)O1 [DOXORUBICIN HYDROCHLORIDE]
IC50 (K562): 4.29 µM
fold change (FC) [1]: 1
IC50 (K562/A02): 96.9 µM

Compound: COc1ccc(NC(=O)c2ccccc2OCc2cn(CCN3CCc4cc(OC)c(OC)cc4C3)nn2)cc1
IC50 (K562): 79.2 µM
fold change (FC) [1]: 11.6
IC50 (K562/A02): > 100 µM

Compound: COc1cc2c(cc1OC)CN(CCn1cc(COc3ccccc3NC(=O)c3ccc(C(C)(C)C)cc3)nn1)CC2
IC50 (K562): > 100 µM
fold change (FC) [1]: 28.2
IC50 (K562/A02): > 100 µM

Compound: COc1cccc(NC(=O)c2ccccc2OCc2cn(CCN3CCc4cc(OC)c(OC)cc4C3)nn2)c1
IC50 (K562): > 100 µM
fold change (FC) [1]: 5.6 to 11.1
IC50 (K562/A02): > 100 µM

Compound: COc1cc2c(cc1OC)CN(CCn1cc(COc3ccccc3C(=O)Nc3cccc(Cl)c3)nn1)CC2
IC50 (K562): 87.4 µM
fold change (FC) [1]: 4.3
IC50 (K562/A02): > 100 µM

Compound: COc1cc2c(cc1OC)CN(CCn1cc(COc3ccccc3C(=O)Nc3cccc([N+](=O)[O-])c3)nn1)CC2
IC50 (K562): > 100 µM
fold change (FC) [1]: 3.5
IC50 (K562/A02): > 100 µM
